According to ChEMBL document CHEMBL1122925 (J Med Chem, 1985):
Several values for one entry are separate records, joined by “and”; a condition that tells them apart may be missing. Equal entries are not always repeated.

Key:
[1] = target: T1, Thymidine kinase (Human alphaherpesvirus 1) (UniProt Q9QNF7); assay: Relative substrate velocity was evaluated by using HSV-1 TK assay
T1 sequence (whole entry): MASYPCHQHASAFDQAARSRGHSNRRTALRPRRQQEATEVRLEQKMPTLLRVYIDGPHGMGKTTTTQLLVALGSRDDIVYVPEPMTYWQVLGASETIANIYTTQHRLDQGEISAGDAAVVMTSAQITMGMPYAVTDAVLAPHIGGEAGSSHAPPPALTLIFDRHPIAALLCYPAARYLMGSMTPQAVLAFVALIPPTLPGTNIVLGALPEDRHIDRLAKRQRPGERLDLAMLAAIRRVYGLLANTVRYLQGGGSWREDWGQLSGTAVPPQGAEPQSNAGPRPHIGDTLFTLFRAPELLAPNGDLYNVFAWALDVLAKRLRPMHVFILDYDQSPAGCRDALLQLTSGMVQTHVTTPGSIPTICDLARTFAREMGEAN

[2] = tested on: Thymidine kinase (Human herpesvirus 1); assay: Ability (300 uM) to compete with 150 uM of [14C]ACV for binding sites on viral enzyme (HSV-1 TK); details: Human alphaherpesvirus 1
[3] = tested on: Vero; assay: The concentration required to inhibit the growth of viral plaques by 50% of control in plaque reduction assay; type: functional, cell-based; details: Chlorocebus sabaeus
Summary of the method: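 HSV-1 plaque-reduction assay, H29 strain for most values and Mac strain for some. IC50 is the concentration that inhibits viral plaque growth by 50% relative to controls.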

[4] = tested on: Thymidine kinase (Human herpesvirus 1); assay: Relative substrate velocity was evaluated by using HSV-1 TK assay; details: Human alphaherpesvirus 1
[5] = tested on: Thymidine kinase (Human herpesvirus 1); assay: Ability (300 uM) to compete with 150 uM of [14C]ACV for binding sites on viral enzyme, Mac strain (HSV-1 TK); details: Human alphaherpesvirus 1
[6] = tested on: Vero; assay: Zone of inhibition of plaque formation in vero cells inoculated with HSV-1 virus along with disks containing 50 ug of compound; 11-50 mm zone of inhibition; type: functional, Chlorocebus sabaeus
Summary of the method: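 HSV-1 plaque-inhibition test in Vero cells, H29 strain for most values and Mac strain for some. Disks carry 50 μg of test compound. The read-out is the diameter of the zone without plaque formation, and a zone of 11–50 mm is scored (+).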

[7] = tested on: Thymidine kinase (Human herpesvirus 1); assay: Relative substrate velocity was evaluated against H29 strain by using HSV-1 TK assay; details: Human alphaherpesvirus 1
[8] = tested on: Thymidine kinase (Human herpesvirus 1); assay: Ability (300 uM) to compete with 150 uM of [14C]ACV for binding sites on H29 strain viral enzyme (HSV-1 TK); details: Human alphaherpesvirus 1
[9] = tested on: Thymidine kinase (Human herpesvirus 1); assay: Relative substrate velocity was evaluated against Mac strain by using HSV-1 TK assay; details: Human alphaherpesvirus 1

Row | Structure (SMILES) | inhibition [2] | IC50 [3] | inhibition [5] | further results
1 | Nc1nc(O)c2cc3ncn(COCCO)c3cc2n1 | 24% |  |  | Relative substrate velocity [1]: < 3%
2 | NC(=O)c1ncn(COCCO)n1 | 0% | > 200 µM |  | 
3 | Nc1nc2c(cnn2COCCO)c(=O)[nH]1 | 0% |  |  | 
4 | Nc1nc(O)c2ccn(COCCO)c2n1 |  |  | 6% | Relative substrate velocity [4]: 3%
5 | Nc1nc(=O)ccn1COCCO | 0% |  | 7% | Relative substrate velocity [4]: < 3%
6 | NC(=O)c1ncn(COCCO)c1N | 1% |  |  | 
7 | Nc1nc2c(ncn2COCCO)c(=O)[nH]1 [ACYCLOVIR] |  | 0.1 µM |  | 
8 | Nc1nc(O)c2nnn(COCCO)c2n1 |  | 129 µM | 23% | Zone of inhibition [6]: 11; Relative substrate velocity [7]: 9%; inhibition [8]: 27%; Relative substrate velocity [9]: 5% and 9%
